This is an account of results in paper PMC11255784 (RSC Advances, 2024).

One experiment has as its system Mtb H37Rv strain. The experiment is described as follows: Anti-TB activity, Microplate Alamar Blue Assay. It is filed as cell-based, Mycobacterium tuberculosis. The following applies: MABA, triplicates. On the technique in general: Resazurin is reduced to fluorescent resorufin, in cell work by metabolically active cells.
A further experiment concerns HEK293T cells. The experiment is described as follows: Cytotoxicity studies on HEK293T cell line. It is filed as cell-based, human. The following applies: for Selective index (SI): HEK293T IC50 versus MIC against Mtb H37Rv; for IC50: Homo sapiens, HEK-293T, read-out: IC50 (HEK293T). A digest of the protocol: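 Normal human embryonic kidney HEK293T cells were exposed to test compounds over a dose range of 7 to 2000 μM, and cell proliferation was read as OD at 450 nm to give IC50.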

In a further experiment the test system is Mtb H37Rv. To be noted: cited from earlier work.
[1] abbreviates: Mycobacterium tuberculosis, H37RV.

The term MIC denotes the lowest concentration that inhibits growth of the organism. Lower therefore signals greater potency. For “2-(4-(Phenylglycyl) piperazin-1-yl)-1,8-naphthyridine-3-carbonitrile [ANC-1]”, the MIC was found to be 25 µg/mL against Mtb H37Rv strain and 67.12 µM against Mtb H37Rv strain (value in brackets).

As a reminder, the IC50 is the midpoint of a concentration-inhibition curve. `N#Cc1cc2cccnc2nc1N1CCN(CC(=O)Nc2ccccc2)CC1` [ANA-1, 2-(4-(3-Cyano-1,8-naphthyridin-2-yl)piperazin-1-yl)-N-phenylacetamide] registered an MIC with Mtb H37Rv strain (setting [1]) of 12.5 µg/mL. In the experiment with HEK293T cells, the “Selective index (SI)” value was 17 and the IC50 came out at 580 ± 20.2 µM.

In the experiment with Mtb H37Rv strain (setting [1]), `CCc1ccc(NC(=O)CN2CCN(c3nc4ncccc4cc3C#N)CC2)cc1` [ANA-2, 2-(4-(3-Cyano-1,8-naphthyridin-2-yl)piperazin-1-yl)-N-(4-ethylphenyl)acetamide] gave an MIC of 25 µg/mL.

For `Cc1ccc(NC(=O)CN2CCN(c3nc4ncccc4cc3C#N)CC2)cc1C` [ANA-3, 2-(4-(3-Cyano-1,8-naphthyridin-2-yl)piperazin-1-yl)-N-(3,4-dimethylphenyl)acetamide], in the experiment on Mtb H37Rv strain (setting [1]), the minimum inhibitory concentration (MIC) is 25 µg/mL.

Compound `N#Cc1cc2cccnc2nc1N1CCN(CC(=O)Nc2ccc(F)cc2)CC1` [ANA-4, 2-(4-(3-Cyano-1,8-naphthyridin-2-yl)piperazin-1-yl)-N-(4-fluorophenyl)acetamide] registered an MIC in the experiment with Mtb H37Rv strain (setting [1]) of 25 µg/mL.

As to `N#Cc1cc2cccnc2nc1N1CCN(CC(=O)Nc2ccc(Br)cc2)CC1` [ANA-5, N-(4-Bromophenyl)-2-(4-(3-cyano-1,8-naphthyridin-2-yl)piperazin-1-yl)acetamide], the MIC against Mtb H37Rv strain (setting [1]) came to 25 µg/mL.

Regarding `N#Cc1cc2cccnc2nc1N1CCN(CC(=O)Nc2ccccc2F)CC1` [ANA-6, 2-(4-(3-Cyano-1,8-naphthyridin-2-yl)piperazin-1-yl)-N-(2-fluorophenyl)acetamide], the MIC in the experiment on Mtb H37Rv strain (setting [1]) is 12.5 µg/mL. Also, in the experiment on HEK293T cells, the “Selective index (SI)” value amounted to 23 and the IC50 is 753 ± 7.63 µM.

On to `N#Cc1cc2cccnc2nc1N1CCN(CC(=O)Nc2ccccc2[N+](=O)[O-])CC1` [ANA-7, 2-(4-(3-Cyano-1,8-naphthyridin-2-yl)piperazin-1-yl)-N-(2-nitrophenyl)acetamide], for which, in the experiment with Mtb H37Rv strain (setting [1]), the MIC came out at 12.5 µg/mL. In the experiment with HEK293T cells, the “Selective index (SI)” value is 19 and the IC50 came out at 571.2 ± 4.45 µM.

`N#Cc1cc2cccnc2nc1N1CCN(CC(=O)Nc2cccc(C(F)(F)F)c2)CC1` [ANA-8, 2-(4-(3-Cyano-1,8-naphthyridin-2-yl)piperazin-1-yl)-N-(3(trifluoromethyl)phenyl)acetamide] displayed an MIC against Mtb H37Rv strain (setting [1]) of 12.5 µg/mL.

`N#Cc1cc2cccnc2nc1N1CCN(CC(=O)Nc2ccc(F)c(F)c2)CC1` [ANA-9, 2-(4-(3-Cyano-1,8-naphthyridin-2-yl)piperazin-1-yl)-N-(3,4-difluorophenyl)acetamide]: inhibition of growth in the experiment with Mtb H37Rv strain (setting [1]) (MIC) required 25 µg/mL.

Compound `N#Cc1cc2cccnc2nc1N1CCN(CC(=O)Nc2cccc([N+](=O)[O-])c2)CC1` [ANA-10, 2-(4-(3-Cyano-1,8-naphthyridin-2-yl)piperazin-1-yl)-N-(3-nitrophenyl)acetamide] showed an MIC in the experiment on Mtb H37Rv strain (setting [1]) of 12.5 µg/mL.

As to `N#Cc1cc2cccnc2nc1N1CCN(CC(=O)Nc2ccc([N+](=O)[O-])cc2)CC1` [ANA-11, 2-(4-(3-Cyano-1,8-naphthyridin-2-yl)piperazin-1-yl)-N-(4-nitrophenyl)acetamide], it took 25 µg/mL to inhibit growth against Mtb H37Rv strain (setting [1]) (MIC). This MIC lies about 2-fold higher than the previous one.

Compound `N#Cc1cc2cccnc2nc1N1CCN(C(=O)c2ccc([N+](=O)[O-])o2)CC1` [ANA-12, 2-(4-(5-Nitrofuran-2-carbonyl)piperazin-1-yl)-1,8-naphthyridine-3-carbonitrile] came in with an MIC against Mtb H37Rv strain (setting [1]) of 6.25 µg/mL. Further, in the experiment on HEK293T cells, the “Selective index (SI)” value is recorded as 27 and the IC50 turned out to be 451 ± 20.2 µM.

On to `CCc1ccc(NCC(=O)N2CCN(c3nc4ncccc4cc3C#N)CC2)cc1` [ANC-2, 2-(4-((4-Ethylphenyl)glycyl)piperazin-1-yl)-1,8-naphthyridine-3-carbonitrile], for which inhibition of growth in the experiment with Mtb H37Rv strain (setting [1]) (MIC) required 12.5 µg/mL. Further, in the experiment on HEK293T cells, the “Selective index (SI)” value is 11 and the IC50 is 330 ± 3.4 µM.

`Cc1ccc(NCC(=O)N2CCN(c3nc4ncccc4cc3C#N)CC2)cc1C` [ANC-3, 2-(4-((3,4-Dimethylphenyl)glycyl)piperazin-1-yl)-1,8-naphthyridine-3-carbonitrile]: the MIC against Mtb H37Rv strain (setting [1]) amounted to 50 µg/mL.

In turn, `N#Cc1cc2cccnc2nc1N1CCN(C(=O)CNc2ccc(F)cc2)CC1` [ANC-5, 2-(4-((4-Fluorophenyl)glycyl)piperazin-1-yl)-1,8-naphthyridine-3-carbonitrile] showed an MIC in the experiment on Mtb H37Rv strain (setting [1]) of 25 µg/mL.

Take `N#Cc1cc2cccnc2nc1N1CCN(C(=O)CNc2ccc(Cl)cc2)CC1` [ANC-6, 2-(4-((4-Chlorophenyl)glycyl)piperazin-1-yl)-1,8-naphthyridine-3-carbonitrile]: inhibition of growth against Mtb H37Rv strain (setting [1]) (MIC) required 25 µg/mL.

Consider `N#Cc1cc2cccnc2nc1N1CCN(C(=O)CNc2ccc(Br)cc2)CC1` [ANC-7, 2-(4-((4-Bromophenyl)glycyl)piperazin-1-yl)-1,8-naphthyridine-3-carbonitrile], for which the MIC against Mtb H37Rv strain (setting [1]) was found to be 25 µg/mL.

Regarding `N#Cc1cc2cccnc2nc1N1CCN(C(=O)CNc2ccccc2F)CC1` [ANC-8, 2-(4-((2-Fluorophenyl)glycyl)piperazin-1-yl)-1,8-naphthyridine-3-carbonitrile], 25 µg/mL was the least that counted as inhibitory against Mtb H37Rv strain (setting [1]) (MIC).

The compound `N#Cc1cc2cccnc2nc1N1CCN(C(=O)CNc2ccccc2I)CC1` [ANC-9, 2-(4-((2-Iodophenyl)glycyl)piperazin-1-yl)-1,8-naphthyridine-3-carbonitrile] displayed an MIC in the experiment with Mtb H37Rv strain (setting [1]) of 25 µg/mL.

With `N#Cc1cc2cccnc2nc1N1CCN(C(=O)CNc2ccc(Br)cc2[N+](=O)[O-])CC1` [ANC-10, 2-(4-((4-Bromo-2-nitrophenyl)glycyl)piperazin-1-yl)-1,8-naphthyridine-3-carbonitrile], the MIC against Mtb H37Rv strain (setting [1]) is above 50 µg/mL.

`N#Cc1cc2cccnc2nc1N1CCN(C(=O)CNc2cccc(Cl)c2)CC1` [ANC-11, 2-(4-((3-Chlorophenyl)glycyl)piperazin-1-yl)-1,8-naphthyridine-3-carbonitrile]: the MIC against Mtb H37Rv strain (setting [1]) was 50 µg/mL.

Compound `N#Cc1cc2cccnc2nc1N1CCN(C(=O)CNc2cccc(C(F)(F)F)c2)CC1` [ANC-12, 2-(4-((3-(Trifluoromethyl)phenyl)glycyl)piperazin-1-yl)-1,8-naphthyridine-3-carbonitrile] had an MIC in the experiment on Mtb H37Rv strain (setting [1]) of 25 µg/mL. This MIC is about 2-fold lower than that of the compound before.

For the compound `N#Cc1cc2cccnc2nc1N1CCN(C(=O)CNc2ccc(Cl)cc2Cl)CC1` [ANC-13, 2-(4-((2,4-Dichlorophenyl)glycyl)piperazin-1-yl)-1,8-naphthyridine-3-carbonitrile], it took 50 µg/mL to inhibit growth against Mtb H37Rv strain (setting [1]) (MIC).

For the compound `N#Cc1cc2cccnc2nc1N1CCN(C(=O)CNc2ccc(F)c(F)c2)CC1` [ANC-14, 2-(4-((3,4-Difluorophenyl)glycyl)piperazin-1-yl)-1,8-naphthyridine-3-carbonitrile], the MIC with Mtb H37Rv strain (setting [1]) was above 50 µg/mL.

In turn, `N#Cc1cc2cccnc2nc1N1CCNCC1` [ANI-1, 2-(Piperazin-1-yl)-1,8-naphthyridine-3-carbonitrile] gave an MIC in the experiment on Mtb H37Rv strain (setting [1]) of 25 µg/mL.

In the experiment on Mtb H37Rv strain (setting [1]), `N#Cc1cc2cccnc2nc1N1CCN(C(=O)CCl)CC1` [ANI-2, 2-(4-(2-Chloroacetyl)piperazin-1-yl)-1,8-naphthyridine-3-carbonitrile] yielded an MIC of 25 µg/mL.

Take `CC[C@@H](CO)NCCN[C@@H](CC)CO` [Ethambutol, reference compound]: the MIC with Mtb H37Rv strain (setting [1]) was found to be 6.25 µg/mL.

`NNC(=O)c1ccncc1` [Isoniazid, reference compound] returned an MIC in the experiment with Mtb H37Rv strain (setting [1]) of 0.36 µg/mL.

In the experiment with Mtb H37Rv strain (setting [1]), `CO[C@H]1/C=C/O[C@@]2(C)Oc3c(C)c(O)c4c(O)c(c(/C=N/N5CCN(C)CC5)c(O)c4c3C2=O)NC(=O)/C(C)=C\C=C\[C@H](C)[C@H](O)[C@@H](C)[C@@H](O)[C@@H](C)[C@H](OC(C)=O)[C@@H]1C` [Rifampicin, reference compound] returned an MIC of 3.13 µg/mL. Further, in the experiment with Mtb H37Rv, the “inhibition against Mtb H37Rv” value was 98%.

The compound `Nc1ccc(C(=O)O)c(O)c1` [p-Amino salicylic acid, reference compound] displayed an MIC in the experiment on Mtb H37Rv strain (setting [1]) of 12.5 µg/mL.
